KCNQ1 inh = inhibitors of human KCNQ1 potassium channel; P51787; CHO-K1 KCNQ1, FluxOR thallium flux fluorescence; stronger effect = higher value; B-score at 10 µM; 310,000 compounds, 1.3% hits; AID 2642;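 active means compounds whose thallium flux B-score, printed positive for inhibition, exceeds three library SD while starting fluorescence stays within three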;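 further: channel opened by potassium depolarization with thallium stimulus after 20 min compound exposure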
KCNQ1 act = potentiators or activators of human KCNQ1 potassium channel. AID 2648. B-score at 10 µM. CHO-K1 KCNQ1, thallium flux FluxOR fluorescence; stronger effect = higher value. P51787. 310,000 compounds, 0.35% hits;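 active means fluorescence ratio B-score, a plate-corrected score, at least three library SD, with initial intensity B-score within 5 SD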
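Assay system: CHO-K1 cells stably expressing KCNQ1. Medium: assay buffer for compound exposure, DMSO matched across wells. Timing: 37 °C overnight plating, 90-min dark dye load, 20-min compound pretreatment. Signal: kinetic FluxOR fluorescence, 10 s baseline plus 110 s post-stimulus.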
KCNK9 inh = human KCNK9 channel inhibition; HEK293 KCNK9, FluxOR thallium flux fluorescence; stronger effect = lower value; B-score at 10 µM; 310,000 compounds, 1.2% hits; AID 488922;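 active means ratio B-score over 3 SD below the library mean, with starting fluorescence within 5 SD of its mean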;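 further: negative B-score means less thallium flux so channel inhibition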
Target sequence (Q9NPC2 whole entry, looked up): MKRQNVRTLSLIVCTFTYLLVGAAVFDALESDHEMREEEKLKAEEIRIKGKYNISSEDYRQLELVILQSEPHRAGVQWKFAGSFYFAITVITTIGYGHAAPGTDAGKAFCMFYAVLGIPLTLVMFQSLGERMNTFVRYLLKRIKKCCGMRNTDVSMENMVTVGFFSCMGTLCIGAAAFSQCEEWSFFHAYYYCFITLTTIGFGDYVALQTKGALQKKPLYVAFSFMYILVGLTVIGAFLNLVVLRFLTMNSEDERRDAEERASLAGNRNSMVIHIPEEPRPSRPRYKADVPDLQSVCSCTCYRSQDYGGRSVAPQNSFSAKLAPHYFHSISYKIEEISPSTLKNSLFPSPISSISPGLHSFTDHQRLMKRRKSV
Cl transport mod = modulators of human KCC2 chloride dependent transport | Q9H2X9 | KCC2 cells, thallium flux FluoZin-2 fluorescence | B-score of Tl+ flux slope (higher = more flux/activation; lower = inhibition) at 10 µM | 190,000 compounds, 2.2% hits;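 active means thallium flux slope and its plate-corrected score both differing from the plate sample mean at a set confidence after two filtering rounds, in either direction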;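 further: slope of fluorescence scaled to starting intensity during 10 to 20 s after thallium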
hERG rescue = hERG (human) protection from proarrhythmic block; Q12809; CHO-hERG, FluxOR thallium flux, dofetilide IC70 present; activation (rescue from dofetilide block), less the hit threshold, % at 10 µM; 310,000 compounds, 0.51% hits;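 active means activation above the mean of controls blocked by dofetilide plus 5 SD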;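 further: thallium influx through hERG after potassium depolarization seen as dye fluorescence rise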
KCNK3 block = human KCNK3 channel inhibition, primary screen; B-score at 10 µM; CHO-KCNK3 thallium flux, FluxOR fluorescence; stronger effect = lower value; 340,000 compounds, 0.84% hits; AID 602410;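 active means B-score under library mean minus 4 SD, starting fluorescence ratio at most library mean plus 5 SD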;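 further: more negative B-score means stronger inhibition of thallium flux through KCNK3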
Target sequence (O14649 whole entry, looked up): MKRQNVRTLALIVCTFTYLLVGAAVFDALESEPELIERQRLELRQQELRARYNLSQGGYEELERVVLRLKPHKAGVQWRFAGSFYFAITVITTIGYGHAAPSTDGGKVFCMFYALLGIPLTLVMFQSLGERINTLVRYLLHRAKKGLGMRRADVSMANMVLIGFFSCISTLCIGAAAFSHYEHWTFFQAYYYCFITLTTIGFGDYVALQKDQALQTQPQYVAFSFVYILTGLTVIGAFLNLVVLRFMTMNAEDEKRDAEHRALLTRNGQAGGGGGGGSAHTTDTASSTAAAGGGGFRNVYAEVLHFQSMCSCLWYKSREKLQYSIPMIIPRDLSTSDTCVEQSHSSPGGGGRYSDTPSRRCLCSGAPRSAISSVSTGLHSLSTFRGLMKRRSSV
KCC2 secondary = confirmation of human KCC2 transport modulators; 3,700 compounds, 15% hits; normalised thallium flux (F/F0 slope) at 10 µM; HEK293-KCC2, thallium flux, FluoZin2 fluorescence; stronger effect = higher value; shares compounds with Cl transport mod;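 active means thallium flux slope above the same plate's solvent-only control mean plus 3 SD; inconclusive means the two replicate wells disagree; inactive means no significant difference from solvent-only control wells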
KCC2 bumet counter = bumetanide-insensitive thallium flux in KCC2 cells with ouabain, counter-screen; shares compounds with Cl transport mod; HEK293-KCC2 + bumetanide/ouabain, thallium flux FluoZin2; stronger effect = higher value; normalized thallium flux at 10 µM; 3,700 compounds, 49% hits;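 active means thallium entry rate above the same plate's blocked-transporter control wells by more than 3 SD; inconclusive means the two repeat wells disagree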;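 further: raw slope of fluorescence over initial fluorescence between 10 and 20 s after thallium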
KCC2 secondary2 = confirmation of human KCC2 transport modulators | shares compounds with Cl transport mod | HEK293-KCC2, thallium flux FluoZin2 fluorescence; actives lie on both sides; F/F0 rise rate, 10–20 s post-thallium | normalized thallium flux at 10 µM | 3,700 compounds, 23% hits;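 active means thallium flux slope more than 3 SD above or below the plate's solvent-only control mean, mostly below; inconclusive means the two repeat wells disagreed; inactive means no significant shift from solvent-only controls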;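 further: raw slope with 0.1% DMSO as baseline and bumetanide as block control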
HEK293 Tl flux = acts in parental HEK cells, KCC2 counter-screen; shares compounds with Cl transport mod; HEK293 parental cells, thallium flux FluoZin2, ouabain; baseline-ratio fluorescence slope, 10–20 s after thallium; 3,700 compounds, 46% hits; thallium flux rate (normalised fluorescence) at 10 µM;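 active means thallium flux rate significantly above the same plate's solvent-only control wells, beyond their mean plus 3 SD; inconclusive means the two replicate wells gave conflicting results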
KCC2 ouabain = confirmation of human KCC2 modulators with ouabain; shares compounds with Cl transport mod; HEK293-KCC2, thallium flux FluoZin2 fluorescence; bidirectional: low = inhibitor, high = activator; raw Tl+ flux slope (below DMSO = inhibition, above = activation) at 10 µM; 3,700 compounds, 48% hits;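 active means thallium flux slope beyond 3 SD from same-plate DMSO control mean in most replicates, usually higher, sometimes lower; inconclusive means repeat tests gave conflicting results; inactive means no significant difference from controls in most replicates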;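 further: slope of initial-normalized fluorescence between seconds 10 and 20 after thallium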
HEK counter2 = counter-screen for KCC2 modulators: effect in parental HEK293 cells | shares compounds with Cl transport mod | thallium flux FluoZin-2 fluorescence slope | thallium flux slope at 10 µM | 3,700 compounds, 33% hits | AID 1718;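 active means thallium flux slope above the same plate's solvent-control mean plus 3 SD in both duplicate wells; inconclusive means duplicate wells that disagreed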;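 further: run without ouabain in cells lacking the KCC2 cotransporter; slope of fluorescence scaled to its starting value between 10 and 20 s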
An asterisk follows results filed as active; i = inactive; ? = inconclusive; nt = not tested or not shown. Most compounds without a hit are left out; they make up all but 4.1% or so of the library.

SMILES | KCNQ1 inh | KCNQ1 act | KCNK9 inh | Cl transport mod | hERG rescue | KCNK3 block | KCC2 secondary | KCC2 bumet counter | KCC2 secondary2 | HEK293 Tl flux | KCC2 ouabain | HEK counter2
COc1ccc(OC)c(CN2CCC(Cc3ccccc3)CC2)c1 | i | i | i | nt | -14 | i | nt | nt | nt | nt | nt | nt
Cc1nn(-c2ccc(Cl)cc2)c(=O)c2ccccc12 | i | i | i | -0.97 | -17 | i | nt | nt | nt | nt | nt | nt
CCOc1[nH]n(-c2ccccc2)c(=O)c1C=Nc1ccc(F)cc1F | i | i | i | 4.1* | -1 | i | 0.0056 | 0.01* | 0.032 | 0.01* | ? | ?
O=C(OCN1C(=O)c2ccccc2C1=O)c1cccc(S(=O)(=O)N2CCOCC2)c1 | i | i | i | nt | -9 | i | nt | nt | nt | nt | nt | nt
Nc1n[nH]c(S(=O)(=O)CCCc2ccccc2)n1 | i | i | i | -0.52 | -13 | i | nt | nt | nt | nt | nt | nt
CCOC(=O)Cc1csc(NC(=S)NC(=O)c2ccc(Cl)cc2)n1 | i | 17* | i | 10* | 7.3* | i | 0.0075 | 0.043* | 0.042* | 0.042* | 0.058* | 0.02*
O=C(CNC(=O)N1CC(=O)Nc2ccccc21)NCCc1cccc(F)c1 | i | i | i | nt | -4 | i | nt | nt | nt | nt | nt | nt
Cc1ccc(C(=O)N(CN2CCCC2=O)c2ccccc2)cc1C | i | i | i | nt | -10 | i | 0.0086 | 0.0064 | 0.028 | 0.0073 | 0.02 | 0.0098
Cc1ccc(CN2CCN(c3cccc4[nH]ccc34)CC2)cc1 | i | i | i | nt | -4 | i | nt | nt | nt | nt | nt | nt
NNc1nc2c(F)cccc2s1 | i | i | i | 0.027 | -9 | i | nt | nt | nt | nt | nt | nt
COc1ccc(C(CNC(=O)Cc2ccccc2Cl)N2CCCCC2)cc1 (configuration not stated) | i | i | i | nt | -10 | i | nt | nt | nt | nt | nt | nt
CC(=O)c1cccc(NC(=S)NC(=O)c2ccccc2Cl)c1 | i | i | i | 5.4* | -3 | i | 0.008 | 0.026* | 0.034 | 0.017* | 0.028* | 0.013*
CCOC(=O)NC(=S)Nc1ccc(C(C)(C)C)cc1Br | i | 22* | i | 49* | 11* | i | 0.0075 | 0.046* | 0.042* | 0.046* | 0.052* | 0.022*
CCCS(=O)(=O)N1CCC(C(=O)N2CCC(Cc3ccccc3)CC2)CC1 | i | i | i | nt | -13 | i | 0.0076 | 0.0066 | 0.029 | 0.0075 | 0.028* | 0.01
CCCCCCCCCC(=O)NNC(=O)c1c(O)c2ccccc2n(CCC)c1=O | i | i | i | 3.9* | -11 | i | 0.015 | 0.0099* | 0.03 | 0.0092* | 0.018 | 0.012
O=C(CSc1nnnn1-c1ccccc1)Nc1nsc(-c2ccccc2)n1 | i | i | i | -6.3* | -3 | i | 0.017 | 0.0049 | 0.024* | 0.0076 | 0.014 | 0.01
O=C(Nc1cccc(S(=O)(=O)N2CCOCC2)c1)c1cc(S(=O)(=O)N2CCOCC2)c(Cl)cc1Cl | nt | nt | nt | nt | nt | i | nt | nt | nt | nt | nt | nt
COC(=O)c1ccc2nc(Nc3nc4c(F)cc(F)cc4s3)sc2c1 | i | i | i | 9.2* | -4 | i | 0.0074 | 0.019* | 0.041* | 0.016* | 0.028* | 0.021*
C(=C\c1ccccc1)/CSc1nnc(-c2ccccc2)n1Cc1ccco1 | i | i | i | -2.9 | -11 | i | 0.016 | ? | 0.023* | 0.0042* | 0.013* | 0.0074*
Cc1ccc(Cn2nnc3c(=O)n(CC(=O)NCc4ccco4)cnc32)cc1 | i | i | i | -2.9* | -5 | i | 0.0073 | 0.0039 | ? | ? | 0.015* | 0.01
O=C(COC(=O)c1ccc(S(=O)(=O)N2CCCCCC2)cc1)NCc1ccc(Cl)cc1 | nt | nt | nt | nt | nt | i | nt | nt | nt | nt | nt | nt
CCOc1ccc2c(c1)c(N=NC(N)=S)c(O)n2C | i | i | i | 8.2* | -6 | i | ? | 0.035* | 0.039 | 0.015* | 0.027 | 0.012*
O=C(NC1CCCC1)C(c1ccncc1)N(Cc1ccco1)C(=O)c1ccc(-c2ccccc2)[nH]1 (configuration not stated) | i | i | i | -3.3* | -25 | i | 0.0071 | ? | 0.024* | 0.0074 | ? | 0.011
C1=C[C@H]2CC[C@@H]1N(c1ccccc1)O2 | nt | nt | nt | nt | nt | i | nt | nt | nt | nt | nt | nt
CCCCn1c(-c2cccnc2)n[nH]c1=S | i | i | i | 0.04 | -3 | i | nt | nt | nt | nt | nt | nt
SMILES | KCNQ1 inh | KCNQ1 act | KCNK9 inh | Cl transport mod | hERG rescue | KCNK3 block | KCC2 secondary | KCC2 bumet counter | KCC2 secondary2 | HEK293 Tl flux | KCC2 ouabain | HEK counter2
CC(C)Cn1c(-c2ccc(Br)cc2)c[nH]c1=S | i | i | i | 22* | -17 | i | 0.0067 | 0.028* | ? | 0.025* | 0.029* | 0.025*
COc1ccc(C(=O)Nc2nnc(S(=O)(=O)N3CCOCC3)s2)cc1 | i | i | i | nt | -9 | i | nt | nt | nt | nt | nt | nt
O=[n+]1c2c(n([O-])c3cc(F)c(N4CCCC4)cc31)CCC2 | i | i | i | i | -28 | i | nt | nt | nt | nt | nt | nt
O=C(NC1CC1)c1nc(Cn2cc([N+](=O)[O-])cn2)no1 | i | i | i | nt | -9 | i | nt | nt | nt | nt | nt | nt
CSc1nc(C)cc(Oc2ccc(OCCOc3ccccc3)nn2)n1 | i | i | i | -5.9* | -11 | i | 0.008 | 0.0057 | 0.029 | 0.0065 | 0.016* | 0.0098
C/C(=N\NC(=S)NCc1ccccc1)c1ccccc1 | i | i | i | 7.8* | -10 | i | 0.01 | 0.043* | 0.031 | 0.015* | 0.07* | 0.011

Screens (PubChem)
